According to ChEMBL document CHEMBL1140196, “Synthesis and biological activities of some new fluorinated coumarins and 1-aza coumarins” (Eur J Med Chem, 2008):
Activity calls are given as the source filed them.

Experiments:
Rattus norvegicus [1] = assay: Antiinflammatory activity in Wistar rat assessed as inhibition of formalin-induced paw oedema volume at 100 mg/kg, po administered 30 mins before formalin challenge after 4 hrs relative to control; type: functional
Method in brief: (§1)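 Oral dosing at 100 mg/kg as a 2% CMC suspension, 30 min before injecting 3.5% formalin into the paw. Groups of six Wistar rats of either sex. Paw volume read by mercury-displacement plethysmograph at 0 h (right after formalin) and at 1, 2, 3, 4 and 5 h. Percent inhibition versus plain 2% CMC controls; SEM reported.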

Aspergillus niger [2] = assay: Antifungal activity against Aspergillus niger at 50 ug/mL after 48 hrs by cup-plate method; type: functional
Rattus norvegicus [3] = assay: Antiinflammatory activity in Wistar rat assessed as inhibition of formalin-induced paw oedema volume at 100 mg/kg, po administered 30 mins before formalin challenge after 3 hrs relative to control; type: functional; method in brief: as §1
[4] = Acute toxicity in ip dosed albino mouse after 24 hrs; type: organism-based; details: in vivo
Method in brief: (§2)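 Groups of six albino mice (20–25 g), fasted overnight, dosed once orally or intraperitoneally at 100 to 1000 mg kg^-1 body weight. Observed for 24 h for mortality and signs of acute toxicity (altered motor activity, tremors, convulsion, sedation, lacrimation). LD50 cut-off set at the highest dose tested, 1000 mg kg^-1.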

Escherichia coli [5] = assay: Antibacterial activity against Escherichia coli at 100 ug/mL after 48 hrs by cup-plate method; type: functional
Bacillus [6] = assay: Antibacterial activity against […] at 100 ug/mL after 48 hrs by cup-plate method; type: functional
Rattus norvegicus [7] = assay: Antiinflammatory activity in Wistar rat assessed as inhibition of formalin-induced paw oedema volume at 100 mg/kg, po administered 30 mins before formalin challenge after 1 hr relative to control; type: functional; method in brief: as §1
Macrophomina phaseolina [8] = assay: Antifungal activity against Rhizoctonia bataticola at 100 ug/mL after 48 hrs by cup-plate method; type: functional
Rattus norvegicus [9] = assay: Antiinflammatory activity in Wistar rat assessed as inhibition of formalin-induced paw oedema volume at 100 mg/kg, po administered 30 mins before formalin challenge after 2 hrs relative to control; type: functional; method in brief: as §1
Rattus norvegicus [10] = assay: Antiinflammatory activity in Wistar rat assessed as inhibition of formalin-induced paw oedema volume at 100 mg/kg, po administered 30 mins before formalin challenge after 5 hrs relative to control; type: functional; method in brief: as §1
Bacillus [11] = assay: Antibacterial activity against […] at 25 ug/mL after 48 hrs by cup-plate method; type: functional; details: for zone of inhibition at 25 µg/mL: read-out: IZ
Bacillus [12] = assay: Antibacterial activity against […] at 50 ug/mL after 48 hrs by cup-plate method; type: functional
Aspergillus niger [13] = assay: Antifungal activity against Aspergillus niger at 100 ug/mL after 48 hrs by cup-plate method; type: functional
Aspergillus niger [14] = assay: Antifungal activity against Aspergillus niger at 25 ug/mL after 48 hrs by cup-plate method; type: functional; details: for zone of inhibition at 25 µg/mL: read-out: IZ
Rattus norvegicus [15] = assay: Gastrointestinal toxicity in Wistar rat assessed as ulcerogenic effect at 400 mg/kg, po administered twice at 2 hrs interval after 4 hrs; type: organism-based; design: dose 400 mg/kg, route oral; details: in vivo
Method in brief: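 Male Wistar rats fasted 36 h, then given 400 mg/kg orally twice, 2 h apart. Animals killed 4 h later and the stomach examined for lesions; ulcer index recorded.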

Macrophomina phaseolina [16] = assay: Antifungal activity against Rhizoctonia bataticola at 50 ug/mL after 48 hrs by cup-plate method; type: functional
Mus musculus = assay: Analgesic activity in albino mouse assessed as inhibition of acetic acid-induced writhing at 10 mg/kg, po; type: functional
Method in brief: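 Acetic acid writhing test: 0.6% acetic acid at 0.1 ml/10 g given intraperitoneally to albino mice of both sexes (18–22 g). Compounds given orally at 10 mg/kg as a suspension in 5% carboxymethyl cellulose. Indomethacin 10 mg/kg was the reference under the same conditions.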

Escherichia coli [17] = assay: Antibacterial activity against Escherichia coli at 25 ug/mL after 48 hrs by cup-plate method; type: functional; details: for zone of inhibition at 25 µg/mL: read-out: IZ
Macrophomina phaseolina [18] = assay: Antifungal activity against Rhizoctonia bataticola at 25 ug/mL after 48 hrs by cup-plate method; type: functional
Escherichia coli [19] = assay: Antibacterial activity against Escherichia coli at 50 ug/mL after 48 hrs by cup-plate method; type: functional
[20] = Acute toxicity in po dosed albino mouse after 24 hrs; type: organism-based; details: in vivo; method in brief: as §2

Compound	inhibition in vivo at 100 mg/kg (Rattus norvegicus [1]) [%]	inhibition at 50 µg/mL (Aspergillus niger [2]) [%]	inhibition in vivo at 100 mg/kg (Rattus norvegicus [3]) [%]	LD50 at 24 h [4] [mg/kg]	inhibition at 100 µg/mL (Escherichia coli [5]) [%]	inhibition at 100 µg/mL (Bacillus [6]) [%]	inhibition in vivo at 100 mg/kg (Rattus norvegicus [7]) [%]	inhibition at 100 µg/mL (Macrophomina phaseolina [8]) [%]	inhibition in vivo at 100 mg/kg (Rattus norvegicus [9]) [%]	inhibition in vivo at 100 mg/kg (Rattus norvegicus [10]) [%]	inhibition at 25 µg/mL (Bacillus [11]) [%]	zone of inhibition at 25 µg/mL (Bacillus [11]) [mm]	inhibition at 50 µg/mL (Bacillus [12]) [%]	inhibition at 100 µg/mL (Aspergillus niger [13]) [%]	UI (Rattus norvegicus [15])	inhibition at 50 µg/mL (Macrophomina phaseolina [16]) [%]	inhibition in vivo at 10 mg/kg (Mus musculus) [%]	inhibition at 25 µg/mL (Escherichia coli [17]) [%]	zone of inhibition at 25 µg/mL (Escherichia coli [17]) [mm]	LD50 at 24 h [20] [mg/kg]	further results
O=c1cc(COc2ccc(F)cc2)c2ccc(Cl)cc2[nH]1	66	47	54	> 800	78	76	24	86	24	78	22	52	40	79	67.5	72	61.3	34	72	> 1000	inhibition at 25 µg/mL (Aspergillus niger [14]): 34%; zone of inhibition at 25 µg/mL (Aspergillus niger [14]): 68 mm; inhibition at 25 µg/mL (Macrophomina phaseolina [18]): 55%; inhibition at 50 µg/mL (Escherichia coli [19]): 56%
O=c1cc(COc2ccc(F)cc2)c2ccccc2[nH]1	63	–	52	> 800	–	–	35	–	23	77	–	–	–	–	60.71	–	15.8	–	–	> 1000	–
O=c1cc(COc2ccc(F)cc2)c2cc(Cl)ccc2[nH]1	71	44	57	> 800	81	80	39	84	28	80	28	60	51	75	71.42	68	26.9	45	88	> 1000	inhibition at 25 µg/mL (Aspergillus niger [14]): 29%; zone of inhibition at 25 µg/mL (Aspergillus niger [14]): 62 mm; inhibition at 25 µg/mL (Macrophomina phaseolina [18]): 50%; inhibition at 50 µg/mL (Escherichia coli [19]): 62%
Cc1ccc2oc(=O)cc(COc3ccc(F)cc3)c2c1	64	–	48	> 700	–	–	40	–	36	76	–	–	–	–	57.29	–	72.7	–	–	> 1000	–
Cc1ccc2c(COc3ccc(F)cc3)cc(=O)oc2c1	–	21	–	–	62	64	–	53	–	–	21	50	37	52	–	30	–	17	44	–	Activity (Aspergillus niger [14]): inactive; zone of inhibition at 50 µg/mL (Macrophomina phaseolina [16]; read-out: IZ): 80 mm; Activity (Macrophomina phaseolina [18]): inactive; inhibition at 50 µg/mL (Escherichia coli [19]): 37%
O=c1cc(CNc2ccc(F)cc2)c2ccc3ccccc3c2o1	71	–	53	> 700	–	–	81	–	54	81	–	–	–	–	64.93	–	76.4	–	–	> 1000	–
O=c1cc(COc2ccc(F)cc2)c2ccc3ccccc3c2o1	66	–	45	> 800	–	–	46	–	30	75	–	–	–	–	61.8	–	23.2	–	–	> 1000	–
